From ChEMBL document CHEMBL1765063, “Synthesis and anti-melanogenic activity of hydroxyphenyl benzyl ether analogues” (Bioorg Med Chem, 2011) come the findings set out here.

Test [1] has as its system Radical scavenging activity. Put plainly: Antioxidant activity assessed as DPPH free radical scavenging activity after 30 mins. The format is functional. The essentials: (§1)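 Compounds in ethanol mixed 1:1 by volume with 200 µM DPPH stock (stock concentration). Shaken 30 min at room temperature, absorbance read at 517 nm. Percent scavenging taken against DPPH without compound, blank-corrected. Screening done at 100 µM final. […] Triplicate runs, vitamin C as positive control.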

The subject of test [2] is Radical scavenging activity. Put plainly: Antioxidant activity assessed as DPPH free radical scavenging activity at 100 uM after 30 mins. The format is functional. The essentials: as §1
On the technique in general: The DPPH test is a chemical assay of radical scavenging.

Test [3] relates to B16. Nature of the test: Inhibition of alpha-MSH-induced melanin synthesis in mouse B16 cells grown in a 5% CO2-95% air atmosphere at 10 uM after 3 days. In kind it is functional. The note with it: B16, 72 h. Put shortly:
(§2)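 Mouse B16 melanoma cells seeded at 2.5×10^3 per well in DMEM with 10% FBS and grown 1 day at 37 °C. α-MSH was added together with compound at various concentrations, then cells were incubated 3 days at 37 °C. Absorbance at 405 nm was read against a synthetic melanin standard curve (melanin dissolved in 0.85 N KOH). IC50 is the mean of triplicate determinations.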

The target of test [4] is T1, Tyrosinase (Mus musculus) (UniProt P11344).
T1 sequence (whole entry): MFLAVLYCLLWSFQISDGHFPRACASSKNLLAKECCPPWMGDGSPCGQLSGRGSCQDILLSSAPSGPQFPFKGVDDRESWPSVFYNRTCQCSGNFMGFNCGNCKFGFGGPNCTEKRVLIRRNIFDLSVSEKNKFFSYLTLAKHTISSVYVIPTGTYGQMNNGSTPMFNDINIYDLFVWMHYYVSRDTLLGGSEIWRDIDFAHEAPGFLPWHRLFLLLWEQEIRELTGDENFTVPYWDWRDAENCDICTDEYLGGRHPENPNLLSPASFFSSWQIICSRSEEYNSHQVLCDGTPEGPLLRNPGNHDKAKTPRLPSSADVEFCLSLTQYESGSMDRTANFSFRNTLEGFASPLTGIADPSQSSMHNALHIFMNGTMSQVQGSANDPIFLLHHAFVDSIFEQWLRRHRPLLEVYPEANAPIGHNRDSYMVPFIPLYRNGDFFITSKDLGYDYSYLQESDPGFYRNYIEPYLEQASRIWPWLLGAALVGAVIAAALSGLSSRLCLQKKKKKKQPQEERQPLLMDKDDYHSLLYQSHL
Nature of the test: Inhibition of tyrosinase activity in alpha-MSH-stimulated mouse B16 cells at 100 uM using L-tyrosine as substrate. In kind it is cell-based. Put shortly:
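Enzyme source: B16 cells stimulated 48 h with 10 nM α-MSH, sonicated on ice and centrifuged. Supernatant dialysed against 50 mM sodium phosphate, pH 6.8. Compound preincubated with the cell-free enzyme, then 5 mM L-tyrosine added as substrate. Initial rate of dopachrome formation followed at 475 nm. One unit converts 1 nmol L-tyrosine per min.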

Another test has as its target T2, Tyrosinase (Mus musculus, UniProt P11344).
T2 sequence (P11344 whole entry): T1 sequence (whole entry)
Put plainly: Inhibition of tyrosinase activity in alpha-MSH-stimulated mouse B16 cells using L-tyrosine as substrate. The format is cell-based. The essentials: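 Enzyme source: B16 cells stimulated 48 h with 10 nM α-MSH, sonicated on ice and centrifuged. Supernatant dialysed against 50 mM sodium phosphate, pH 6.8. Compound preincubated with the cell-free enzyme, then 5 mM L-tyrosine added as substrate. One unit converts 1 nmol L-tyrosine per min.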

In test [5] the test system is B16. Nature of the test: Inhibition of alpha-MSH-induced melanin synthesis in mouse B16 cells grown in a 5% CO2-95% air atmosphere after 3 days. The note with it: B16, 72 h. The format is functional, cell-based. Put shortly: as §2

By EC50 is commonly meant the concentration at which the effect is half-maximal. As a reminder, the inhibition is how much of the control response was suppressed. What is called IC50 is the concentration that gives 50% inhibition. For the compound `Oc1cc(O)cc(OCc2ccc(F)cc2)c1`, in test [1], the EC50 was 140 µM. The inhibition in test [2] worked out at 46.6%; in test [4] it was 55.5%. Also, in the test with B16 [3], 10 µM produced 14% inhibition. The IC50 on Tyrosinase came out at 90 µM.

Turning to `Oc1ccc(OCc2ccccc2Cl)cc1`, the EC50 in test [1] amounted to 113 µM. Further, the inhibition in test [2] worked out at 46.5%; in test [4], 0%. Besides, 10 µM produced 55% inhibition in the test with B16 [3].

In the test with B16 [5], `OC[C@H]1O[C@@H](Oc2ccc(O)cc2)[C@H](O)[C@@H](O)[C@@H]1O` [ARBUTIN] gave an IC50 of 99000 nM.

With `O=C1O[C@H]([C@@H](O)CO)C(O)=C1O` [ASCORBIC ACID], the EC50 in test [1] was determined as 26.2 µM. Besides, the inhibition in test [2] is 93.9%.

`COc1cc(COc2ccc(O)cc2)cc(OC)c1` had an IC50 with B16 [5] of 1930 nM. The EC50 in test [1] stood at 76.3 µM. For the same compound, the results for the inhibition in test [2] and in test [4] were 54.1% and 0%, respectively. This compound showed an inhibition at 10 µM with B16 [3] of more than 100%.

Take `CC(=O)Oc1cc(O)cc(OCc2ccc(Cl)c(Cl)c2)c1`: in test [2], the inhibition was 8%.

Regarding `Oc1cc(OCc2cccc(Cl)c2)cc(OCc2cccc(Cl)c2)c1`, the values for the inhibition in test [2] and in test [4] were 22.1% and 1.5%, respectively. For the same compound, the inhibition at 10 µM in the test with B16 [3] turned out to be 21%.

As for `COc1cc(COc2cc(O)cc(O)c2)cc(OC)c1`, the EC50 in test [1] is 129 µM. The inhibition turned out to be 46.8% in test [2] and 27.5% in test [4]. Also, at 10 µM the inhibition with B16 [3] was 19%.

Turning to `Oc1ccc(OCc2cccc(Cl)c2)cc1`, the half-maximal inhibitory concentration (IC50) in the test with B16 [5] is 1830 nM. Moreover, in test [1], the EC50 stood at 76.8 µM. Further, the inhibition in test [2] came out at 54.7%; in test [4], 1%. In the test on B16 [3], this compound gave an inhibition at 10 µM of 78%.

With `Oc1cc(O)cc(OCc2cccc(Cl)c2)c1`, the EC50 in test [1] amounted to 119 µM. Besides, the inhibition in test [2] was 49%; in test [4] it was 70.5%. For the same compound, at 10 µM the inhibition in the test with B16 [3] was 18%. Further, the IC50 against Tyrosinase stood at 54.7 µM.

For the compound `Oc1ccc(OCc2ccc(F)cc2)cc1`, in test [1], the EC50 came out at 102 µM. Besides, the inhibition in test [2] was 48.2%; in test [4] it was 1.5%. In addition, in the test with B16 [3], 10 µM produced 42% inhibition.

Take `Oc1cc(OCc2ccccc2Cl)cc(OCc2ccccc2Cl)c1`: the inhibition in test [2] came to 15.6%; in test [4], 3.5%. The same compound had an inhibition at 10 µM in the test on B16 [3] of 33%.

For the compound `Oc1cc(O)cc(OCc2ccccc2Cl)c1`, the EC50 in test [1] worked out at 165 µM. Besides, the values for the inhibition in test [2] and in test [4] were 42.8% and 45.5%, respectively. This compound gave an inhibition at 10 µM in the test on B16 [3] of 11%.

On to `Oc1cc(OCc2ccc(Cl)c(Cl)c2)cc(OCc2ccc(Cl)c(Cl)c2)c1`, for which the inhibition in test [2] amounted to 17%; in test [4] it was 0%. Also, the inhibition at 10 µM in the test with B16 [3] was 4%.

In the test with B16 [5], `Oc1ccc(OCc2ccc(Cl)c(Cl)c2)cc1` showed an IC50 of 1870 nM. Further, the inhibition in test [2] stood at 33.2%; in test [4], 9.5%. 10 µM produced 87% inhibition in the test on B16 [3].

`Oc1cc(OCc2ccc(F)cc2)cc(OCc2ccc(F)cc2)c1`: the inhibition in test [2] amounted to 21.2%; in test [4], 5.5%. 10 µM produced 12% inhibition in the test with B16 [3].

As for `COc1cc(COc2cc(O)cc(OCc3cc(OC)cc(OC)c3)c2)cc(OC)c1`, the inhibition in test [2] is 27.4%; in test [4] it was 0%. Further, testing at 10 µM with B16 [3] gave an inhibition of 6%.

`COc1cc(COc2cc(O)cc(OC(C)=O)c2)cc(OC)c1`: in test [2], the inhibition was 1.7%.

As to `Oc1cc(O)cc(OCc2ccc(Cl)c(Cl)c2)c1`, the inhibition in test [2] turned out to be 37.3%; in test [4], 66%. Besides, at 10 µM the inhibition with B16 [3] was 15%. On Tyrosinase, this compound gave an IC50 of 66.4 µM.
